The text below walks through data of ChEMBL document CHEMBL4425125, “Development of a Dual-Acting Antibacterial Agent (TNP-2092) for the Treatment of Persistent Bacterial Infections” (J Med Chem, 2016).

Assay [1] deals with Staphylococcus aureus. The assay can be described thus: Antimicrobial activity against methicillin-resistant Staphylococcus aureus 67-0. The format is functional.
Assay [2] relates to Staphylococcus aureus. Description: Bactericidal activity against methicillin-resistant Staphylococcus aureus 67-0. The format is functional.
The subject of assay [3] is Staphylococcus aureus. Description: Bactericidal activity against methicillin-sensitive Staphylococcus aureus 29213 infected in mouse macrophages assessed as induction of bacterial kill at 4 ug/ml in presence of 4 ug/ml rifampin after 24 hrs. The format is functional.
Assay [4] concerns Staphylococcus aureus. Description: Antimicrobial activity against Staphylococcus aureus isogenic forms expressing gyrA S84L mutant. The format is functional.
In assay [5] the test system is Staphylococcus aureus. Description: Antimicrobial activity against wild type Staphylococcus aureus. The format is functional.
For assay [6], the system named is Staphylococcus aureus. Description: Antimicrobial activity against Staphylococcus aureus isogenic forms expressing parC S80F mutant. The format is functional. A digest of the protocol: (§1)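 MIC (μg/mL) on otherwise isogenic derivatives of S. aureus ATCC 29213 that carry the rifamycin-resistance allele rpoB H481Y and/or the quinolone-resistance alleles parC S80F and gyrA S84L. The wild-type parent is the reference strain. MICs were determined both by agar dilution and by broth dilution, tested side by side on the same panel.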

The test system of assay [7] is Staphylococcus aureus. Description: Antimicrobial activity against Staphylococcus aureus isogenic forms expressing gyrA S84L and parC S80F mutant. The format is functional. A digest of the protocol:
as §1

Assay [8] deals with Staphylococcus aureus. The assay can be described thus: Antimicrobial activity against Staphylococcus aureus isogenic forms expressing rpoB H481Y mutant. The format is functional.
Assay [9] relates to Staphylococcus aureus. Description: Antimicrobial activity against Staphylococcus aureus isogenic forms expressing rpoB H481Y and gyrA S84L mutant. The format is functional.
Assay [10] deals with Staphylococcus aureus. Description: Antimicrobial activity against Staphylococcus aureus isogenic forms expressing rpoB H481Y and parC S80F mutant. The format is functional. A digest of the protocol: as §1
Assay [11] relates to Staphylococcus aureus. The assay can be described thus: Antimicrobial activity against Staphylococcus aureus isogenic forms expressing rpoB H481Y/gyrA S84L/parC S80F mutant. The format is functional. A digest of the protocol:
as §1

In assay [12] the target is Topoisomerase IV (Staphylococcus aureus) (UniProt P0C1U9+P0C1S7).
For assay [13], the target named is DNA gyrase (Staphylococcus aureus) (UniProt P0A0K8+P20831).
Assay [14] concerns Staphylococcus aureus.
The target in assay [15] is DNA topoisomerase 2-alpha (Homo sapiens) (UniProt P11388).

Values after ≈ are worked out from the molar mass of the structure shown.

In the assay on Staphylococcus aureus [1], `CN[C@H](CC(C)C)C(=O)N[C@H]1C(=O)N[C@@H](CC(N)=O)C(=O)N[C@H]2C(=O)N[C@H]3C(=O)N[C@H](C(=O)N[C@H](C(=O)O)c4cc(O)cc(O)c4-c4cc3ccc4O)[C@H](O)c3ccc(c(Cl)c3)Oc3cc2cc(c3O[C@@H]2O[C@H](CO)[C@@H](O)[C@H](O)[C@H]2O[C@H]2C[C@](C)(N)[C@H](O)[C@H](C)O2)Oc2ccc(cc2Cl)[C@H]1O` [VANCOMYCIN] came in with an MIC of 1 µg/mL (≈ 0.69 µM). In the assay on Staphylococcus aureus [2], this molecule registered an MBC of 1 µg/mL (≈ 0.69 µM).

As to `COc1c(N2C[C@@H]3CCCN[C@@H]3C2)c(F)cc2c(=O)c(C(=O)O)cn(C3CC3)c12` [MOXIFLOXACIN], the Activity entry with Staphylococcus aureus [3] is “<=99.9%”.

`C[C@H]1COc2c(N3CCN(C)CC3)c(F)cc3c(=O)c(C(=O)O)cn1c23.C[C@H]1COc2c(N3CCN(C)CC3)c(F)cc3c(=O)c(C(=O)O)cn1c23.O` [LEVOFLOXACIN]: the MIC against Staphylococcus aureus [4] worked out at 0.25 µg/mL; with Staphylococcus aureus [5], 0.25 µg/mL; with Staphylococcus aureus [6], 1 µg/mL; in the assay with Staphylococcus aureus [7], 8 µg/mL; with Staphylococcus aureus [8] it was 0.25 µg/mL; against Staphylococcus aureus [9], 0.25 µg/mL. Further, the MIC in the assay with Staphylococcus aureus [10] was 1 µg/mL; in the assay with Staphylococcus aureus [11], 8 µg/mL; against Staphylococcus aureus [1], 2 µg/mL. Further, the MBC in the assay with Staphylococcus aureus [2] was determined as 2 µg/mL.

`O=C(O)c1cn(C2CC2)c2cc(N3CCNCC3)c(F)cc2c1=O` [CIPROFLOXACIN]: the MIC with Staphylococcus aureus [6] and in the assay on Staphylococcus aureus [10] was 2 µg/mL (≈ 6.04 µM) each time. The same molecule gave an MBC with Staphylococcus aureus [2] of 16 µg/mL (≈ 48.3 µM). The CC50 in assay [12] is 0.4 µM; in assay [13], 5 µM; with Staphylococcus aureus [14] it was 31 µM; in [15], > 150 µM.

The MIC is the least concentration at which growth counts as inhibited. A high value points to a less susceptible organism. What is called MBC is the lowest tested concentration that kills the bacteria rather than only halting them. Read a low MBC as greater bactericidal potency.
